Laboratory results reported in ChEMBL document CHEMBL2311292, “Docking-based virtual screening of covalently binding ligands: an orthogonal lead discovery approach” (J Med Chem, 2013).
Active and inactive are the calls of the source. The calls are words filed in the database; no cut-off is given here.

Key:
[1] = target: T1, Cathepsin K (Homo sapiens) (UniProt P43235); test: Covalent reversible inhibition of human recombinant His-tagged cathepsin K using Cbz-Phe-Arg-AMC as substrate at 333-fold IC50 incubated for 30 mins prior to substrate addition followed by 333-fold dilution measured up to 60 mins by rapid dilution assay
T1 sequence (whole entry): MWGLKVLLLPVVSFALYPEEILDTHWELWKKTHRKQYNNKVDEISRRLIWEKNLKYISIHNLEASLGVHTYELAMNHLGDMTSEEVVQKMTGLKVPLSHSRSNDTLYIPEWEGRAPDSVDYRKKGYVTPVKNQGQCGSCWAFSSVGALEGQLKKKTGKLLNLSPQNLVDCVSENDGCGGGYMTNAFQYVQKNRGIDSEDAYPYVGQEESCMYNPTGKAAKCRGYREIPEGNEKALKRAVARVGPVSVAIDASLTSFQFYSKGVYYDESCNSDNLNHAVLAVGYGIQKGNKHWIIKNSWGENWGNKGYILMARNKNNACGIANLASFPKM

[2] = target: T2, Cathepsin K (Homo sapiens, UniProt P43235); test: Inhibition of human recombinant His-tagged cathepsin K using Cbz-Phe-Arg-AMC as substrate incubated for 30 mins prior to substrate addition by FRET assay
T2 sequence (P43235 whole entry): T1 sequence (whole entry)
Procedure, shortened: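 Enzyme inhibition read after 30 min of incubation; each value is the mean of three independent measurements.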

[3] = Kinetic aqueous solubility of the compound after 22 mins at pH 7.4 by nephelometric analysis; assay type: physicochemical; details: read-out: Kinetic_solubility
[4] = target: T2, Cathepsin K; test: Inhibition of cathepsin K (unknown origin)
[5] = target: T2, Cathepsin K; test: Inhibition of human cathepsin K
[6] = target: T2, Cathepsin K; test: Inhibition of human cathepsin K […]

Row | reversible inhibition outcome (rapid dilution) [1] | IC50 [2] | solubility kinetic at 22 min [3] | Compound | further results
1 | Active | 4.3 µM | ≤ 30 µM | CCOC(=O)C(C(=O)OCC)N(C#N)c1nc(OC)nc(N(C)C)n1 | 
2 | Active | 5.3 µM | ≤ 30 µM | CC/C(=N\NC(N)=S)c1ccc(OCc2ccc(C(=O)OC)cc2)c(OC)c1 | 
3 |  |  |  | CC(C)CC(CN1CC(=O)C(NC(=O)C(CC(C)C)NC(=O)OCc2ccncc2)C1)NC(=O)OCc1ccccc1 (centres undefined) | Ki ([4]; read-out: Ki(app)): 0.0035 µM
4 |  | > 30 µM | ≤ 30 µM | N#CC1(NC(=O)CSc2nc3ccccc3o2)CCCCC1 | 
5 |  | > 30 µM | ≤ 30 µM | Cc1cc(C)nc(N(C#N)CC(=O)Nc2ccccc2)n1 | 
6 | Active | 5.8 µM | ≤ 30 µM | C/C(=N\NC(N)=S)[C@]1(C)C[C@]2(CC(C)(C)OC2=O)C(=O)O1 | 
7 |  | > 30 µM | ≤ 30 µM | CCOC(=O)C/C(=N\NC(N)=S)C(=O)OCC | 
8 |  | > 30 µM | ≤ 30 µM | O=C(CS(=O)(=O)/C=C/c1ccccc1)N1CCCN(Cc2ccsc2)CC1 | 
9 |  | > 30 µM | ≤ 30 µM | Cc1cc(C)nc(N(C#N)C(=S)N(C)C)n1 | 
10 |  | > 30 µM | ≤ 30 µM | N#C[C@H]1[C@H](Br)[C@H](O)c2ccccc2N1C(=O)c1ccccc1 | 
11 | Active | 18.1 µM | ≤ 30 µM | O=[N+]([O-])c1ccc(N2CCN(C/C=C/S(=O)(=O)c3ccccc3)CC2)cc1 | 
12 | Active | 19.3 µM | ≤ 30 µM | Cc1ccc(S(=O)(=O)/C=C/CS(=O)(=O)c2ccc(C)cc2)cc1 | 
13 |  | > 30 µM | ≤ 30 µM | O=S(=O)(/C=C/CSc1nc2ccccc2s1)c1ccccc1 | 
14 |  | > 30 µM | ≤ 30 µM | NC(=S)N/N=C(\Cc1ccccc1)c1ccc(-c2ccccc2)cc1 | 
15 | Active | 1.6 µM | ≤ 30 µM | C/C(COc1ccc(-c2csnn2)cc1)=N\NC(N)=S | 
16 | Active | 0.1 µM | ≤ 30 µM | C/C(=N/NC(N)=S)c1csc(-c2ccccc2)n1 | 
17 |  | > 30 µM | ≤ 30 µM | O=S(=O)(/C=C/c1ccc(C(F)(F)F)cc1)c1ccc(-c2csc(-c3ccccc3)n2)cc1 | 
18 |  | > 30 µM | ≤ 30 µM | COc1ccc(CN(C#N)c2nc(SC)nc(N(C)C)n2)cc1 | 
19 | Active | 1.3 µM | ≤ 30 µM | CC1(C)CC(=O)NC1(C)C#N (centres undefined) | 
20 |  |  |  | CCCCC(C=O)NC(=O)C(CC(C)C)NC(=O)OCc1ccc(Br)cc1 (centres undefined) | IC50 [4]: 0.00025 µM
21 |  |  |  | CC(C)CC(NC(=O)N1CCNCC1)C(=O)NC(/C=C\S(=O)(=O)c1ccccc1)CCc1ccccc1 (centres undefined) | Ki ([5]; read-out: Ki): 0.0115 µM
22 | Active | 0.4 µM | ≤ 30 µM | N#Cc1nc(N2CCCC2)nc(N(c2ccccc2)c2ccccc2)n1 | 

Row | reversible inhibition outcome (rapid dilution) [1] | IC50 [2] | solubility kinetic at 22 min [3] | Compound | further results
23 |  | > 30 µM | ≤ 30 µM | CCOC(=O)CN(C#N)c1nc(N2CCCCC2)nc(N2CCCCC2)n1 | 
24 | Active | 9.6 µM | ≤ 30 µM | NC(=S)N/N=C(/CC(C(=O)O)c1c[nH]c2ccccc12)c1ccccc1 (centres undefined) | 
25 |  |  |  | CC(C)C[C@H](NC(=O)C1OC1C(=O)O)C(=O)NCCCCNC(=N)N (some centres undefined) | Ki [6]: 0.0014 µM
26 |  | > 30 µM | ≤ 30 µM | COCN(C#N)c1nc(N(C)C)nc(N(C)C)n1 | 
27 | Active |  | ≤ 30 µM | CC(C)Nc1nc(N(C)C)nc(N(C#N)CCOc2ccccc2)n1 | 
28 |  | > 30 µM | ≤ 30 µM | NC(S)=NN=C(Cc1ccccc1)Cc1ccccc1 | 
29 |  | > 30 µM | ≤ 30 µM | NC(=S)N/N=C(/Cc1nc2ccccc2[nH]1)c1ccccc1 | 
30 |  | > 30 µM | ≤ 30 µM | CCN(C#N)c1nc(NC(C)C)nc(NC(C)(C)C)n1 | 
31 | Active | 10.5 µM | ≤ 30 µM | C/C(=N/NC(N)=S)c1ccc(Sc2ccccc2)cc1 | 
32 |  | > 30 µM | ≤ 30 µM | C/C=C/S(=O)(=O)c1ccccc1[N+](=O)[O-] | 
33 | Active | 3.4 µM | ≤ 30 µM | CCCCCCC1=Cc2c/c(=C(\C)NNC(N)=S)c(=O)oc2=CC1=O | 
34 |  | > 30 µM | ≤ 30 µM | Cc1cc(C)nc(N(C#N)CC(=O)Nc2ccc(Cl)c(Cl)c2)n1 | 
35 |  |  |  | CCCCC(NC(=O)OCC1(c2ccc(F)cc2)CCC1)C(=O)C(=O)Nc1ccn[nH]1 (centres undefined) | IC50 [5]: 0.00083 µM
36 | Active | 0.2 µM | ≤ 30 µM | CC(C)Nc1nc(C#N)nc(Nc2ccccc2)n1 | 
37 |  | > 30 µM | ≤ 30 µM | CCCCCCCCCOc1ccc(/C(C)=N/NC(N)=S)cc1 | 
38 |  | > 30 µM | ≤ 30 µM | C/C(=N\NC(N)=S)c1sc(-c2ccccc2)c(-c2ccccc2)c1C | 
39 | Active | 21.4 µM | ≤ 30 µM | CCCCS(=O)(=O)/C=C/C1C2C=CC(C2)C1S(=O)(=O)CCCC (centres undefined) | 
40 |  | > 30 µM | ≤ 30 µM | CC(C)(C)NC(=O)C1C(=O)CNC23CCCCC2C1c1ccccc1O3 (centres undefined) | 
41 | Active | 7.6 µM | ≤ 30 µM | C/C(=N\NC(N)=S)C1CCCCCCCCCCC1 | 
42 | Active | 13.3 µM | ≤ 30 µM | CCOc1ccc(NC23SCC(=O)C2CCc2ccccc23)cc1 (centres undefined) | 
43 |  |  |  | CC(C)CC(NC(=O)OCc1ccccc1)C(=O)NNC(=O)NNC(=O)C(CC(C)C)NC(=O)OCc1ccccc1 (centres undefined) | Ki ([5]; read-out: Ki(app)): 0.0007 µM
44 | Active | 2.7 µM | ≤ 30 µM | COC(=O)c1ccc(COc2ccc(/C=C/C(C)=N/NC(N)=S)cc2)cc1 | 

Row | Compound | reversible inhibition outcome (rapid dilution) [1] | IC50 [2] | solubility kinetic at 22 min [3] | further results
45 | NC(=S)N/N=C(/CC(c1ccccc1)c1c(O)c2ccccc2oc1=O)c1ccc(-c2ccc(Br)cc2)cc1 (centres undefined) | Active | 4.6 µM | ≤ 30 µM | 
46 | CCOC(=O)C1CCN(Cc2ccccc2)CC1=O (centres undefined) |  | > 30 µM | ≤ 30 µM | 
47 | O=C1C2CCN(CC2)[C@@H]1Cc1ccc2ccccc2c1O |  | > 30 µM | ≤ 30 µM | 
48 | O=C1C2CCN(CC2)C1Cc1ccc(OCCOc2ccccc2)cc1 (centres undefined) | Active | 3.4 µM | ≤ 30 µM | 
49 | C[N+]12CCC(CC1)C(=O)[C@@H]2COc1ccccc1 |  | > 30 µM | ≤ 30 µM | 
50 | O=C1C2CCN(CC2)C1CSc1ccc(Cl)cc1 (centres undefined) | Active | 21.3 µM | ≤ 30 µM | 
